According to ChEMBL document CHEMBL1152541, “Staurosporine tethered peptide ligands that target cAMP-dependent protein kinase (PKA): optimization and selectivity profiling” (Bioorg Med Chem, 2009):
Values belong to the molecule of their own block, whether it stands above or below them. *1 amine or outer side, *2 acyl side, *3 side chain or, on linkers, in order; H or OH if unused. Where a SMILES comes first, the peptide text is derived from it. Bridges are numbered along the chain shown (N, C = ends). [ ]: non-standard residue; d: D form. The star is where a group is joined. Staurosporine = CO[C@@H]1[C@H](N(C)*)C[C@H]2O[C@]1(C)n1c3ccccc3c3c4c(c5c6ccccc6n2c5c31)C(=O)NC4; Suc = O=C(CCC(=O)[*:2])[*:1]; Dap = NC[C@H](N)C(=O)O; βAla = NCCC(=O)O

Experiments:
[1] = biological target: T1, Protein kinase C epsilon type (Homo sapiens) (UniProt Q02156); experiment: Binding affinity to human PRKCepsilon at 500 nM by cell-based competition binding assay relative to control in presence of DTT
T1 sequence (whole entry): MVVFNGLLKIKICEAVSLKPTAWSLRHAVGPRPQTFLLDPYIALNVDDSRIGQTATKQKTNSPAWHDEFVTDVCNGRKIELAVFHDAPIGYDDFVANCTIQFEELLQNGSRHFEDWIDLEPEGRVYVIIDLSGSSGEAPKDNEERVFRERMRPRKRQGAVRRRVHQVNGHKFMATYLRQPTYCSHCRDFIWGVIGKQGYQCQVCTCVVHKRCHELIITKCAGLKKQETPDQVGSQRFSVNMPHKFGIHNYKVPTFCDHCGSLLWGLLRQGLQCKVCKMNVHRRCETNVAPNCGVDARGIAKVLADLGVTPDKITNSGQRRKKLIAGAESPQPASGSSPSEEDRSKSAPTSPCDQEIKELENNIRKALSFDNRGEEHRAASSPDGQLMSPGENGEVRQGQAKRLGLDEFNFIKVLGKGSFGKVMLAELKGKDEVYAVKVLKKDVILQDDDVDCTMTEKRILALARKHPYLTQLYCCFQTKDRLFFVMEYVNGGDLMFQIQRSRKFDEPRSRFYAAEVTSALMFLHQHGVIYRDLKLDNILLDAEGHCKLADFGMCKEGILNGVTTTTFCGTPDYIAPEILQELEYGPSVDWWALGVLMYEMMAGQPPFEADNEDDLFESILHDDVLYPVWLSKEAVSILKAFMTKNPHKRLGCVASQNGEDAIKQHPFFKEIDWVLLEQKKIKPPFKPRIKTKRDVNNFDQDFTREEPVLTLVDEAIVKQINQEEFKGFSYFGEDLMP

[2] = biological target: T2, Tyrosine-protein kinase JAK3 (Homo sapiens) (UniProt P52333); experiment: Binding affinity to human JAK3 kinase domain 2 at 500 nM by cell-based competition binding assay relative to control in presence of DTT
T2 sequence (whole entry): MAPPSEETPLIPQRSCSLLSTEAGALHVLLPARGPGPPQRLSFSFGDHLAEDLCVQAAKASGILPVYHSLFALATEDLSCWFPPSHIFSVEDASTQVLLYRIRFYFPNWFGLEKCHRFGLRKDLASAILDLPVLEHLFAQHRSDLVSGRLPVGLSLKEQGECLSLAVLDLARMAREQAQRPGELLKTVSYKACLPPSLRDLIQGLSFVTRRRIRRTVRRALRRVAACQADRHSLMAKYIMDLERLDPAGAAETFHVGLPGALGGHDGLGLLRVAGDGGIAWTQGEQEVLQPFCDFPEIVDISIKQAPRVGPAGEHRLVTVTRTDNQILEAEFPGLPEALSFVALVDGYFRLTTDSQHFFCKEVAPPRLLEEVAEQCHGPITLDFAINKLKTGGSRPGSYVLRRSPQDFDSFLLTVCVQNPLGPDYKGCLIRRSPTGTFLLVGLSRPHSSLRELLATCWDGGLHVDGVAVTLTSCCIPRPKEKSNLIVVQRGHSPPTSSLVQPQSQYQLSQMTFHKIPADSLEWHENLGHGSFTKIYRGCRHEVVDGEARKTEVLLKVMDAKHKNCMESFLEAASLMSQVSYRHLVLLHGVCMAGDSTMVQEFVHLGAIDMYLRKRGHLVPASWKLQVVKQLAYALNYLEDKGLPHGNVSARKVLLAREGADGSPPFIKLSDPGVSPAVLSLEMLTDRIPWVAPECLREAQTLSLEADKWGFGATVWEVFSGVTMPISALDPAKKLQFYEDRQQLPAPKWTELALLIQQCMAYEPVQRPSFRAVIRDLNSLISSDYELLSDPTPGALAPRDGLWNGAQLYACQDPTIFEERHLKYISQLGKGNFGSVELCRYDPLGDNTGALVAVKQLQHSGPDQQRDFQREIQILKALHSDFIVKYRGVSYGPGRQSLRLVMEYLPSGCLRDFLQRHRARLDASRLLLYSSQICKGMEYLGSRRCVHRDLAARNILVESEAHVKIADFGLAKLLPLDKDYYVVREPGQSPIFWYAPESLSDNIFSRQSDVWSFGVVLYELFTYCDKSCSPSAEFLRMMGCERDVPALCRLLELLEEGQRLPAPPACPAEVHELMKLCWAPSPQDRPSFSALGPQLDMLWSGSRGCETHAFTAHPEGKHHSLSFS
Procedure, shortened: (§1)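 Competition binding screen (Ambit) across a panel of 90 kinases, scoring test ligand displacement of each kinase's binding relative to control. The screen ran under reducing conditions with 7.5 mM DTT.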

[3] = biological target: MAP kinase-activated protein kinase 2 (Homo sapiens) (UniProt P49137); experiment: Binding affinity to human MAPKAPK2 at 500 nM by cell-based competition binding assay relative to control in presence of DTT; procedure, shortened: as §1
Chain of MAP kinase-activated protein kinase 2 (Homo sapiens) (P49137 whole entry, looked up): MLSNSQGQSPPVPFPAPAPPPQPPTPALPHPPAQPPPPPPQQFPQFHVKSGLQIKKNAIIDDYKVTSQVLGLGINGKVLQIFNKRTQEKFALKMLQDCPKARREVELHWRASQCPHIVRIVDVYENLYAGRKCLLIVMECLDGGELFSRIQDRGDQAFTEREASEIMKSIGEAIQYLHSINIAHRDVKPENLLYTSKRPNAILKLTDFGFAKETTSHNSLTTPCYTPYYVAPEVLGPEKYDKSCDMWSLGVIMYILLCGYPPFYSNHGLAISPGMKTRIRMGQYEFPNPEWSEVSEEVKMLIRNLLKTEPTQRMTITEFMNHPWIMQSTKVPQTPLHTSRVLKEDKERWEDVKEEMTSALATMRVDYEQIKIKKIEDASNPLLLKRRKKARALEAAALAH

[4] = biological target: Mitogen-activated protein kinase 11 (Homo sapiens) (UniProt Q15759); experiment: Binding affinity to human p38beta at 500 nM by cell-based competition binding assay relative to control in presence of DTT
Chain of Mitogen-activated protein kinase 11 (Homo sapiens) (Q15759 whole entry): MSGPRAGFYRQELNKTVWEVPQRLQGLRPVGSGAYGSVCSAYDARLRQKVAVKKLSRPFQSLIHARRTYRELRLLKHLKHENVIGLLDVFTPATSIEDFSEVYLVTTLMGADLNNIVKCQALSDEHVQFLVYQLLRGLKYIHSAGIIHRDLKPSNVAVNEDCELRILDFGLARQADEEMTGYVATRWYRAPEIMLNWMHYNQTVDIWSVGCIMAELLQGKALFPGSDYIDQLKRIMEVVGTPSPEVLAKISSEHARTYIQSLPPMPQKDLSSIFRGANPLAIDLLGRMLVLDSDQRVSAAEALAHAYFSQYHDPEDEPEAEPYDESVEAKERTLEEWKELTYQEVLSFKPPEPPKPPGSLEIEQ

[5] = biological target: Mitogen-activated protein kinase 10 (Homo sapiens) (UniProt P53779); experiment: Binding affinity to human JNK3 at 200 nM by cell-based competition binding assay relative to control in presence of DTT; procedure, shortened: as §1
Chain of Mitogen-activated protein kinase 10 (Homo sapiens) (P53779 whole entry): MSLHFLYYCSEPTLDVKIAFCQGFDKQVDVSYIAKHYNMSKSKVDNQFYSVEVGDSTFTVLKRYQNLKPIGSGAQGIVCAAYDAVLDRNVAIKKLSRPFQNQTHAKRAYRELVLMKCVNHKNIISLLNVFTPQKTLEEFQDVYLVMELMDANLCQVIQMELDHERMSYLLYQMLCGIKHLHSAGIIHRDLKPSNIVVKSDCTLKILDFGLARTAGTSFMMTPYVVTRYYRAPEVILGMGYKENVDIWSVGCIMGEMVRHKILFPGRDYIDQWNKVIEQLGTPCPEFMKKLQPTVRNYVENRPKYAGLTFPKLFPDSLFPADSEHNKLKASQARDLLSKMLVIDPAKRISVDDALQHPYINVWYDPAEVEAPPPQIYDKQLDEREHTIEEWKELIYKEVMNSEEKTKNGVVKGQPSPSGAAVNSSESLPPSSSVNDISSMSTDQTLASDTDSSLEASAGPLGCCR

[6] = biological target: Dual specificity mitogen-activated protein kinase kinase 2 (Homo sapiens) (UniProt P36507); experiment: Binding affinity to human MEK2 at 200 nM by cell-based competition binding assay relative to control in presence of DTT
Chain of Dual specificity mitogen-activated protein kinase kinase 2 (Homo sapiens) (P36507 whole entry): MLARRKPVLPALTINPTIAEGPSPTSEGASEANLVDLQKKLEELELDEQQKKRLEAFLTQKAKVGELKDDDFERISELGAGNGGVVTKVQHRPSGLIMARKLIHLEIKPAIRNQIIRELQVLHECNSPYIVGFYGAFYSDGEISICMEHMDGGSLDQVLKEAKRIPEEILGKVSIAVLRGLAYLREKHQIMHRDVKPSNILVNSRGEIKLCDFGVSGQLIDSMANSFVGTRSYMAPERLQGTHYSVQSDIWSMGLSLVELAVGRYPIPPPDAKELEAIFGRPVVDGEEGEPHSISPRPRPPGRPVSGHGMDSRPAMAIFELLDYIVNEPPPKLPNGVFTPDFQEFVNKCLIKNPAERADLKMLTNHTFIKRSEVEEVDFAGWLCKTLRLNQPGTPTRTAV

[7] = biological target: Mitogen-activated protein kinase 14 (Homo sapiens) (UniProt Q16539); experiment: Binding affinity to human p38alpha at 200 nM by cell-based competition binding assay relative to control in presence of DTT
Chain of Mitogen-activated protein kinase 14 (Homo sapiens) (Q16539 whole entry): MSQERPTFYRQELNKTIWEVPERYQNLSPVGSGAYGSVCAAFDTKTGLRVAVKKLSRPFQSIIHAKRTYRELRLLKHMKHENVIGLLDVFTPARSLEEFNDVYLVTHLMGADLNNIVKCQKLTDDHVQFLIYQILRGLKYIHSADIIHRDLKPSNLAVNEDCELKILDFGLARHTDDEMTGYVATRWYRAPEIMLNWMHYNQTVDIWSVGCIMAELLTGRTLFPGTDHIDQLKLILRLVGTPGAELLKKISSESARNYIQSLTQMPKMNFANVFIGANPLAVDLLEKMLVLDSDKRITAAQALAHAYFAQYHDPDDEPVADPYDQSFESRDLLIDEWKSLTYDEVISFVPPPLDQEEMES

[8] = biological target: Mitogen-activated protein kinase 11 (Homo sapiens) (UniProt Q15759); experiment: Binding affinity to human p38beta at 200 nM by cell-based competition binding assay relative to control in presence of DTT
[9] = biological target: Serine/threonine-protein kinase pim-2 (Homo sapiens) (UniProt Q9P1W9); experiment: Binding affinity to human PIM2 at 200 nM by cell-based competition binding assay relative to control in presence of DTT
Chain of Serine/threonine-protein kinase pim-2 (Homo sapiens) (Q9P1W9 whole entry, looked up): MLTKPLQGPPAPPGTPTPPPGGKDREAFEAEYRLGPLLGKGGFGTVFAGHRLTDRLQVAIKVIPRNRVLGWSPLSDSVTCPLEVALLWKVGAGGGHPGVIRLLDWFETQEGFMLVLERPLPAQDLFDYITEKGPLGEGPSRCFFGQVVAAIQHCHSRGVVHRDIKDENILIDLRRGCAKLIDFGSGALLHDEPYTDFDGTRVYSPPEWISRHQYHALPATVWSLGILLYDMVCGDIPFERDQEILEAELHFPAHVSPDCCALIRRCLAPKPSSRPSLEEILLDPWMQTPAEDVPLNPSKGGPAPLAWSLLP

[10] = biological target: Cyclin-dependent kinase 3 (Homo sapiens) (UniProt Q00526); experiment: Binding affinity to human CDK3 at 200 nM by cell-based competition binding assay relative to control in presence of DTT
Chain of Cyclin-dependent kinase 3 (Homo sapiens) (Q00526 whole entry, looked up): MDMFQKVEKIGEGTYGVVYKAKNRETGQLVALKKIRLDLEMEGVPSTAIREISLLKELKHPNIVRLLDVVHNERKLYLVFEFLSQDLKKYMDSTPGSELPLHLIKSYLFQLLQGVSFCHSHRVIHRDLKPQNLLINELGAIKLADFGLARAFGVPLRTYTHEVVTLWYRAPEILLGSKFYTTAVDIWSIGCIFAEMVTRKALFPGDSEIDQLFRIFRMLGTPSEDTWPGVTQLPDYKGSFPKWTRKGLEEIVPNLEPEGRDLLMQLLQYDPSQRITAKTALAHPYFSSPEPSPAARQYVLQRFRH
Procedure, shortened: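 Kinase binding profiling ran on a commercial (Ambit) competitive binding screen against a panel of 90 kinases. The screen used reducing conditions with 7.5 mM DTT. To withstand the DTT, the bivalent ligand was tested as its amide isostere, with the disulfide replaced. A staurosporine derivative carrying a 3 β-alanine linker was run as the reference compound.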

[11] = biological target: Casein kinase I isoform gamma-2 (Homo sapiens) (UniProt P78368); experiment: Binding affinity to human CSNK1G2 at 200 nM by cell-based competition binding assay relative to control in presence of DTT
Chain of Casein kinase I isoform gamma-2 (Homo sapiens) (P78368 whole entry, looked up, canonical isoform): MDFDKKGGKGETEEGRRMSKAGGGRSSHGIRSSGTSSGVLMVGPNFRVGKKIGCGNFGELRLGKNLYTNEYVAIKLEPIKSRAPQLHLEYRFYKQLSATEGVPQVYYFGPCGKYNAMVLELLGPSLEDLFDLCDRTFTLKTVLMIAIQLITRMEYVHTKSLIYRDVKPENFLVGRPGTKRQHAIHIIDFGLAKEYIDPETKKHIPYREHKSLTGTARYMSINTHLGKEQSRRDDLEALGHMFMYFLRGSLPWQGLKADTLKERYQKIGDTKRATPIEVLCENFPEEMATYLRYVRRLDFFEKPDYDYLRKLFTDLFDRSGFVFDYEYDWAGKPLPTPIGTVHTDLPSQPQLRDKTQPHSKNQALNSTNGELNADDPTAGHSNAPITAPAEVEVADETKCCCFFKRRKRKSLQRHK
Procedure, shortened: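 Commercial (Ambit) competitive kinase-binding panel of 90 kinases measured the binding profile. Run under reducing conditions of 7.5 mM DTT. Binding is expressed relative to control.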

[12] = biological target: Focal adhesion kinase 1 (Homo sapiens) (UniProt Q05397); experiment: Binding affinity to human PTK2 at 50 nM by cell-based competition binding assay relative to control in presence of DTT
Chain of Focal adhesion kinase 1 (Homo sapiens) (Q05397 2-1052 limits assumed): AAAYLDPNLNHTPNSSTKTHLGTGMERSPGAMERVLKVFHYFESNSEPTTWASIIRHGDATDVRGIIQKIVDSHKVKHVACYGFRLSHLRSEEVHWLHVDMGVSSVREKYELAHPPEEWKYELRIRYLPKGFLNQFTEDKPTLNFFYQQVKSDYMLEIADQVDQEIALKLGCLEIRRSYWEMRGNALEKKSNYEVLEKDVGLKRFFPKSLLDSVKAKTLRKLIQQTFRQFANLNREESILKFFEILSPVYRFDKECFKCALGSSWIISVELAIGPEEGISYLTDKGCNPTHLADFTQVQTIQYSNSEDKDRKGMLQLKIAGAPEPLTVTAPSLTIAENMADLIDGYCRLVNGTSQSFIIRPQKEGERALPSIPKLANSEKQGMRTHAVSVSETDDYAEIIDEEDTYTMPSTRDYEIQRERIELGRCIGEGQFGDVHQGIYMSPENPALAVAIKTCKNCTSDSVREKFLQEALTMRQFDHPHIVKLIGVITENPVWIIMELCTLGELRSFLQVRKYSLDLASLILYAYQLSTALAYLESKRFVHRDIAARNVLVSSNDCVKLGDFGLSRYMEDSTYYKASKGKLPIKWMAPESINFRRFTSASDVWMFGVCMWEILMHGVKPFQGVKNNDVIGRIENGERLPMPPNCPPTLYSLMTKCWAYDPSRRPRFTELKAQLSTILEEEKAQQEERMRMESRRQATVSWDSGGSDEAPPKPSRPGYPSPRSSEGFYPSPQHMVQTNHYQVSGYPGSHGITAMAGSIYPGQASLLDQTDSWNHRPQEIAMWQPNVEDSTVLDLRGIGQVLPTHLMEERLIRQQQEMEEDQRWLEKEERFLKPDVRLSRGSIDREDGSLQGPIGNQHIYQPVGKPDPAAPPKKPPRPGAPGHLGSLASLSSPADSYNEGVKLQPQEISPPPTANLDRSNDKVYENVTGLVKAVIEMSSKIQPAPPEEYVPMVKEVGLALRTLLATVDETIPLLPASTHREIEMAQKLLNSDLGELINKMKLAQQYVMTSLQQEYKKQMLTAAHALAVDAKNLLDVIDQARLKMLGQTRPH

Activity [1]: 0.6%
Activity [2]: 3.6%
Activity [3]: 100%
Activity [4]: 100%
Compound: CO[C@@H]1[C@H](N(C)C(=O)CCC(=O)NCCC(=O)NCCC(=O)NCCC(N)=O)C[C@H]2O[C@]1(C)n1c3ccccc3c3c4c(c5c6ccccc6n2c5c31)C(=O)NC4

Activity [5]: 65%
Activity [6]: 100%
Activity [7]: 89%
Activity [8]: 100%
Activity [9]: 100%
Activity [10]: 100%
Activity [11]: 100%
Compound: CO[C@@H]1[C@H](N(C)C(=O)CCC(=O)NCCC(=O)NCCC(=O)NCCC(=O)NCCC(=O)NCCC(=O)NCCC(=O)NCCC(=O)N[C@H]2CSSC[C@@H](C(=O)NCC(N)=O)NC(=O)CNC(=O)[C@H](Cc3ccccc3)NC(=O)[C@H](C(C)C)NC(=O)[C@H](CCCNC(=N)N)NC(=O)[C@H](Cc3ccccc3)NC(=O)[C@H](C(C)C)NC2=O)C[C@H]2O[C@]1(C)n1c3ccccc3c3c4c(c5c6ccccc6n2c5c31)C(=O)NC4 ({Staurosporine-Suc-βAla-βAla-βAla-βAla-βAla-βAla-βAla}-CVFRVFGCG-NH2; disulfide 1-8)

Activity [12]: 100%
Compound: CO[C@@H]1[C@H](N(C)C(=O)CCC(=O)NCCC(=O)NCCC(=O)NCCC(=O)NCCC(=O)NCCC(=O)NCCC(=O)NCCC(=O)N[C@H]2CNC(=O)C[C@@H](C(N)=O)NC(=O)CNC(=O)[C@H](Cc3ccccc3)NC(=O)[C@H](C(C)C)NC(=O)[C@H](CCCNC(=N)N)NC(=O)[C@H](Cc3ccccc3)NC(=O)[C@H](C(C)C)NC2=O)C[C@H]2O[C@]1(C)n1c3ccccc3c3c4c(c5c6ccccc6n2c5c31)C(=O)NC4 ({Staurosporine-Suc-βAla-βAla-βAla-βAla-βAla-βAla-βAla}-[Dap]VFRVFGD-NH2; lactam 1-8)
